Measured values as given in ChEMBL document CHEMBL1126755, “Anticonvulsant activities of some arylsemicarbazones displaying potent oral activity in the maximal electroshock screen in rats accompanied by high protection indices” (J Med Chem, 1993).

Tests used:
[1] = Toxic dose determined as neurotoxicity, 1 h after oral dosing in rat; assay type: toxicity, organism-based; conditions: in vivo
Method in brief: (§1)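 Oral dosing in rats, with MES protection or neurotoxicity assessed at the stated time. ED50 or TD50 (mg/kg) given with 95% CI, slope and SE. Testing done by NINDS under its reported procedures.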

[2] = Toxic dose determined as neurotoxicity, 0.25 hr after intraperitoneal injection in mice.; assay type: toxicity, organism-based; conditions: mouse, in vivo, ip
Method in brief: (§2)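 Mice received compound intraperitoneally, with quantitative evaluation in the MES, scPTZ and neurotoxicity screens at the tabulated time. ED50 or TD50 (mg/kg) reported with 95% CI, slope and SE. Testing done by NINDS under its reported procedures.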

[3] = system: Mus musculus; experiment: Effective dose for protection against seizures induced in the subcutaneous pentylenetetrazole screen test in mice; assay type: functional; conditions: sc; method in brief: as §2
[4] = system: Mus musculus; experiment: Ability to prevent seizures induced by subcutaneous injection of bicuculline, after 1 hr in mice; assay type: functional; conditions: sc
Method in brief: (§3)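 Mice dosed intraperitoneally at various doses, then bicuculline 2.7 mg/kg given subcutaneously and protection noted. ED50 with 95% CI, slope and SE obtained using eight animals per dose; otherwise two, seven or eight mice per dose. Screening run by NINDS per its reported procedures.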

[5] = Protective index is the ratio of TD50 and ED50 in subcutaneous pentylenetetrazole screen test; assay type: functional
Method in brief: (§4)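 Protection index is TD50/ED50, taken from intraperitoneal mouse data for the MES and scPTZ screens respectively, or from oral rat MES data.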

[6] = system: Mus musculus; experiment: Ability to prevent seizures induced by subcutaneous injection of picrotoxin, after 1 hr in mice; assay type: functional; conditions: sc
Method in brief: (§5)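 Mice received various intraperitoneal doses of compound, then subcutaneous picrotoxin at 2.5 mg/kg. Protection from seizures was scored. ED50 values use eight mice per dose and are given with 95% CI, slope and SE.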

[7] = Protective index is the ratio of TD50 and ED50 in maximal electroshock anticonvulsant screen test; assay type: functional; method in brief: as §4
[8] = system: Rattus norvegicus; experiment: Effective dose for protection against seizures induced in the maximal electroshock anticonvulsant screen test 1 hr after oral dosing in rat; assay type: functional; method in brief: as §1
[9] = Protective index is the ratio of TD50 in neurotoxicity screen test and ED50 in MES screen test
[10] = system: Mus musculus; experiment: Effective dose for protection against seizures induced in the maximal electroshock anticonvulsant screen test after intraperitoneal injection in mice; assay type: functional; conditions: ip; method in brief: as §2
[11] = Neurotoxicity was determined, 1 hr after oral dosing in rat.; assay type: toxicity, organism-based; conditions: in vivo; method in brief: as §1
[12] = system: Mus musculus; experiment: Ability to prevent seizures induced by subcutaneous injection of picrotoxin, after 0.25 hr in mice; assay type: functional; conditions: sc; method in brief: as §5
[13] = system: Mus musculus; experiment: Ability to prevent seizures induced by subcutaneous injection of bicuculline, after 0.25 hr in mice; assay type: functional; conditions: sc; method in brief: as §3
[14] = system: Rattus norvegicus; experiment: Neurotoxicity was determined, of 0.25, 0.5, 1, 2 and 4 h, after 300 mg/kg oral dosing in rat.; assay type: toxicity, organism-based; set-up: dose 300 mg/kg, route oral; conditions: in vivo
Method in brief: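 Rats given 300 mg/kg orally and checked for neurotoxicity 0.25, 0.5, 1, 2 and 4 h later, using two animals per time point. Testing done by NINDS.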

[15] = Neurotoxicity was determined, 1 hr after oral dosing in rat; assay type: toxicity, organism-based; conditions: in vivo; method in brief: as §1
[16] = Neurotoxicity was determined, 0.25 hr after intraperitoneal injection in mice.; assay type: toxicity, organism-based; conditions: mouse, in vivo, ip; method in brief: as §2
[17] = system: Mus musculus; experiment: Ability to prevent seizures induced by subcutaneous injection of bicuculline, after 4 hr in mice; assay type: functional; conditions: sc; method in brief: as §3
[18] = Toxic dose determined neurotoxicity, 1 hr after oral dosing in rat; assay type: toxicity, organism-based; conditions: in vivo
Method in brief: (§6)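 Rats were dosed orally, with the NINDS programme running the tests by its reported procedures. MES protection (ED50) and neurotoxicity (TD50) were measured at timed intervals after dosing. Each value is given as a dose-response ED50 or TD50 in mg/kg with 95% CI, slope and SE.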

[19] = system: Rattus norvegicus; experiment: Ability to protect against seizures induced in the maximal electro shock (MES) screen test 1 hr after oral dosing in rat; assay type: functional; method in brief: as §6
[20] = Toxic dose determined as neurotoxicity, 0.25 hr after intraperitoneal injection in mice; assay type: toxicity, organism-based; conditions: mouse, in vivo, ip
Method in brief: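 Mice received the compound by intraperitoneal injection, with the NINDS programme running the test by its reported procedures. Neurotoxicity was assessed at set times after dosing. TD50 is given in mg/kg with 95% CI, slope and SE.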

[21] = system: Rattus norvegicus; experiment: Ability to protect against seizures induced in the maximal electro shock (MES) screen,test1 hr after oral dosing in rat.; assay type: functional; method in brief: as §1

SMILES | ED50 [3] [mg/kg] | Ratio [5] | Ratio [7] | ED50 [8] [mg/kg] | Ratio [9] | ED50 [10] [mg/kg] | TD50 at 1 h [11] [mg/kg] | ED50 [12] [mg/kg] | ED50 [13] [mg/kg] | TD50 at 0.25 h [16] [mg/kg] | further results
NC(=O)N/N=C/c1cccc(Cl)c1 | 177 | >2.82 | > 5.53 | 24.4 | > 20.5 | 90.4 |  |  |  |  | TD50 at 1 h [1]: > 500 mg/kg; TD50 at 0.25 h [2]: > 500 mg/kg; ED50 [4]: > 500 mg/kg; ED50 [6]: 200 mg/kg
CCCCC/C(=N\NC(N)=O)c1ccccc1 |  |  |  | 32.6 | > 15.3 |  | > 500 | 230 | 363 |  | 
CC/C(=N\NC(N)=O)c1ccccc1 |  |  |  | 32.8 | 12.3 |  | 404 | 128 | > 100 |  | 
COc1ccc(/C=N/NC(N)=O)cc1 |  |  |  |  |  |  |  |  |  |  | TD50 [14]: No activity
NC(=O)N/N=C/c1ccc(Cl)cc1Cl |  |  |  | 43.1 | > 11.6 |  | > 500 |  |  |  | 
NC(=O)N/N=C/c1ccccc1Cl |  |  |  | 38.8 | > 12.9 |  | > 500 |  |  |  | 
NC(=O)N/N=C/c1ccc(Cl)cc1 | 135 | 1.87 | 3.37 | 18.6 | > 26.9 | 74.8 |  | 146 | > 300 | 252 | TD50 at 1 h [15]: > 500 mg/kg
NC(=O)N/N=C/c1c(Cl)cccc1Cl |  |  |  | 59 | 2.18 |  | 129 |  |  |  | 
NC(=O)N/N=C/c1ccc(Cl)c(Cl)c1 | > 500 |  | > 3.43 | 20.2 | > 24.8 | 146 | > 500 |  |  | > 500 | ED50 [17]: > 500 mg/kg
CC(C)/C(=N\NC(N)=O)c1ccccc1 |  |  |  | 43.3 | 5.66 |  | 245 |  |  |  | 
NC(=O)NN=C(c1ccccc1)c1ccccc1 [DIPHENYLSEMICARBAZONE] | 76.2 | 1.18 | 1.91 | 22.9 | 10.3 | 47 | 235 |  | > 100 | 89.7 | 
C/C(=N/N=C(\N)S)c1ccc(Cl)cc1 [P-CHLOROPHENYL(METHYL)THIOSEMICARBAZONE] | 69.6 | 0.34 | 0.39 |  | 7.67 | 60.4 |  |  |  |  | TD50 at 1 h [18]: 119 mg/kg; ED50 [19]: 15.5 mg/kg; TD50 at 0.25 h [20]: 23.8 mg/kg
CCCC/C(=N\NC(N)=O)c1ccccc1 [PHENYL(BUTYL)SEMICARBAZONE] | 108 | 0.97 | 1.81 | 59.5 | > 8.41 | 58.3 | > 500 |  |  | 106 | 
CC(=NNC(N)=O)c1ccccc1 [PHENYL(METHYL)SEMICARBAZONE] | 78.5 | 1.05 | 2.34 | 20.2 | 13.2 | 35.1 | 268 | 60.8 | > 100 | 82.3 | 
C/C(=N\N=C(/N)S)c1ccccc1 [PHENYL(METHYL)THIOSEMICARBAZONE] |  |  |  | 16.9 | 4.33 |  | 73 |  |  |  | 
NC(=O)N/N=C/C=C/c1ccccc1 [PHENYLETHENYLSEMICARBAZONE] | 84.7 | 1.16 | 2.01 | 11.5 | > 43.5 | 48.9 | > 500 |  | > 120 | 98.2 | 
NC(=O)N/N=C/CCc1ccccc1 [PHENYLETHYLSEMICARBAZONE] | 78.6 | 0.92 | 1.54 | 36.4 | 9.16 | 47 | 334 |  | > 120 | 72.3 | 
NC(=O)N/N=C/Cc1ccccc1 [PHENYLMETHYLSEMICARBAZONE] | 128 | 0.94 | 2.63 | 42.8 | > 11.7 | 45.5 | > 500 | > 150 | 59.6 | 120 | 
NC(=O)N/N=C\c1ccccc1 [PHENYLSEMICARBAZONE] | 127 | 1.6 | 2.93 |  | 11.3 | 69.7 |  | 104 | 116 |  | TD50 at 1 h [15]: 254 mg/kg; ED50 [21]: 22.5 mg/kg; TD50 at 0.25 h [20]: 204 mg/kg
NC(=S)N/N=C/c1ccccc1 [PHENYLTHIOSEMICARBAZONE] |  |  |  | 12.8 | > 15.6 |  | > 200 |  |  |  | 
